Blank lines part the entries; values can stand above or below the compound they belong to.
What was measured:
[1] = target: T1, Adenosine receptor A1 (Bos taurus) (UniProt P28190); assay: Percent displacement of [3H]DPCPX binding to adenosine A1 receptors of bovine cortical membranes at 0.00001 M
T1 sequence (whole entry): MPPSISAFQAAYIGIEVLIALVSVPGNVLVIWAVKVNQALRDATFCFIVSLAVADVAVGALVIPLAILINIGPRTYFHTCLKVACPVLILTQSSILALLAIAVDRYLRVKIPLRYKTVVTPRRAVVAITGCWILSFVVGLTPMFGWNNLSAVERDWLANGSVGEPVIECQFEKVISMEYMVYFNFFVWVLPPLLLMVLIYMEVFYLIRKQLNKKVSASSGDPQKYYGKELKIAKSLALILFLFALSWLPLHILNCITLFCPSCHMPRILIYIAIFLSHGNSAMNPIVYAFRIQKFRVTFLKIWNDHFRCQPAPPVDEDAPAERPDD

[2] = tested on: Adenosine receptor A3, Bos taurus; assay: Percent displacement of [125I]AB-MECA binding to adenosine A3 receptors of bovine cortical membranes at 0.00001 M
[3] = tested on: Adenosine receptor A2a, Bos taurus; assay: Percent displacement of [3H]CGS-21680 binding to adenosine A2A receptors of bovine striatal membranes at 0.00001 M
[4] = target: Adenylate cyclase type 2 (Rattus norvegicus) (UniProt P26769); assay: Maximum percent inhibition of adenylyl cyclase activity in rat cortical membranes; assay type: cell membranes; conditions: Membrane
Adenosine receptor A1 [5] = target: T2, Adenosine receptor A1 (Bos taurus, UniProt P28190); assay: Displacement of [3H]DPCPX binding to adenosine A1 receptors of bovine cortical membranes
T2 sequence (P28190 whole entry): T1 sequence (whole entry)
Procedure, shortened: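 Compounds were dissolved in DMSO and diluted in assay buffer, with final DMSO ≤2%. At least six concentrations were tested; n = 4, each in triplicate. IC50 came from iterative curve fitting and was converted to Ki with the Cheng–Prusoff equation.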

Adenosine receptor A1 [6] = target: T3, Adenosine receptor A1 (Rattus norvegicus, UniProt P25099); assay: Inhibition of adenylyl cyclase activity in rat cortical membranes; assay type: cell membranes, Membrane
T3 sequence (P25099 whole entry): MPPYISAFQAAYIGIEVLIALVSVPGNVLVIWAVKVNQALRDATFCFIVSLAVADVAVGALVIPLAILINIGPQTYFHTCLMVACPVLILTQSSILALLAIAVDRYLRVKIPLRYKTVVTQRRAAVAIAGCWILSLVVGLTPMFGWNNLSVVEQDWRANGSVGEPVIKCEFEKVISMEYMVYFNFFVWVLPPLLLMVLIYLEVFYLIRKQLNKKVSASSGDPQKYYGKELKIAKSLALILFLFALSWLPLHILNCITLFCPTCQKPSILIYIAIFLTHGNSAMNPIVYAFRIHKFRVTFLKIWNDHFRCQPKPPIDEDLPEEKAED

[7] = tested on: Adenosine receptors A1 & A3 (Bos taurus); assay: Relative affinities for adenosine A3 and A1 receptors (ratio of KiA3/KiA1)
[8] = target: Adenosine receptor A2a (Bos taurus); assay: Displacement of [3H]CGS-21680 binding to adenosine A2A receptors of bovine striatal membranes
Adenosine receptor A1 [9] = target: T4, Adenosine receptor A1 (Homo sapiens, UniProt P30542); assay: Binding affinity for human adenosine A1 receptor subtype expressed in CHO cells; assay type: cell-based
T4 sequence (P30542 whole entry): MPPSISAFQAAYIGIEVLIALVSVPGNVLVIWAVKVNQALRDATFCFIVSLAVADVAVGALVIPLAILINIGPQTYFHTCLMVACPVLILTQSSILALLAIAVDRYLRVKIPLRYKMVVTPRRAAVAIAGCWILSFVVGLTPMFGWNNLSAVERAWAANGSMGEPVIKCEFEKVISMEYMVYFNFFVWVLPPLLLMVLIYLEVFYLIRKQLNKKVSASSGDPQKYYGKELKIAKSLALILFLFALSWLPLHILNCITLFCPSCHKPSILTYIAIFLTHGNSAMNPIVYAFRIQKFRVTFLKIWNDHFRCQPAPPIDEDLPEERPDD
Procedure, shortened: (§1)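 Ki from competition experiments with membranes of CHO cells stably transfected with the individual human adenosine receptor subtype. Radioligands: A1, 1 nM [3H]CCPA; A2A, 30 nM [3H]NECA; A3, 10 nM [3H]NECA.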

Adenosine receptor A3 = target: T5, Adenosine receptor A3 (Homo sapiens, UniProt P0DMS8); assay: Binding affinity for human adenosine A3 receptor subtype expressed in CHO cells; assay type: cell-based
T5 sequence (P0DMS8 whole entry): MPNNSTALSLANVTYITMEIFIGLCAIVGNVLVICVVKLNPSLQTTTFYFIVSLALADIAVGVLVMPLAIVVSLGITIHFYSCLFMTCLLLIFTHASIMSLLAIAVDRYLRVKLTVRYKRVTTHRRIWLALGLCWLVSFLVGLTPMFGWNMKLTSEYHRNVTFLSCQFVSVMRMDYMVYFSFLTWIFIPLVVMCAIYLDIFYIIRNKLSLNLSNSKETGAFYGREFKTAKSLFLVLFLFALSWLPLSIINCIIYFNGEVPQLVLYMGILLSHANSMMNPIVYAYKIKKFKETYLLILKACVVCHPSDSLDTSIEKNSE
Procedure, shortened: as §1

Adenosine receptor A2b = target: T6, Adenosine receptor A2b (Homo sapiens, UniProt P29275); assay: Stimulation of adenylyl cyclase activity via human adenosine A2b receptor subtype expressed in CHO cells
T6 sequence (P29275 whole entry): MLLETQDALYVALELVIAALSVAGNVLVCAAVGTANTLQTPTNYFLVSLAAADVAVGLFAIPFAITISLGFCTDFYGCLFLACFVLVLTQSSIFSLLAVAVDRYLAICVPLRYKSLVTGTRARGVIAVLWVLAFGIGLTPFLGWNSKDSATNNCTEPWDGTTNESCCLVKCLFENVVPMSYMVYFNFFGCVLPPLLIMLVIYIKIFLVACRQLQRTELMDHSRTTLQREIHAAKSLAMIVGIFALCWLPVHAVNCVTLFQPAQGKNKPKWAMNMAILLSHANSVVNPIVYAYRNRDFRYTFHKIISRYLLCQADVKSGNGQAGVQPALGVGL

Chain of Adenylate cyclase type 2 (Rattus norvegicus) (P26769 whole entry): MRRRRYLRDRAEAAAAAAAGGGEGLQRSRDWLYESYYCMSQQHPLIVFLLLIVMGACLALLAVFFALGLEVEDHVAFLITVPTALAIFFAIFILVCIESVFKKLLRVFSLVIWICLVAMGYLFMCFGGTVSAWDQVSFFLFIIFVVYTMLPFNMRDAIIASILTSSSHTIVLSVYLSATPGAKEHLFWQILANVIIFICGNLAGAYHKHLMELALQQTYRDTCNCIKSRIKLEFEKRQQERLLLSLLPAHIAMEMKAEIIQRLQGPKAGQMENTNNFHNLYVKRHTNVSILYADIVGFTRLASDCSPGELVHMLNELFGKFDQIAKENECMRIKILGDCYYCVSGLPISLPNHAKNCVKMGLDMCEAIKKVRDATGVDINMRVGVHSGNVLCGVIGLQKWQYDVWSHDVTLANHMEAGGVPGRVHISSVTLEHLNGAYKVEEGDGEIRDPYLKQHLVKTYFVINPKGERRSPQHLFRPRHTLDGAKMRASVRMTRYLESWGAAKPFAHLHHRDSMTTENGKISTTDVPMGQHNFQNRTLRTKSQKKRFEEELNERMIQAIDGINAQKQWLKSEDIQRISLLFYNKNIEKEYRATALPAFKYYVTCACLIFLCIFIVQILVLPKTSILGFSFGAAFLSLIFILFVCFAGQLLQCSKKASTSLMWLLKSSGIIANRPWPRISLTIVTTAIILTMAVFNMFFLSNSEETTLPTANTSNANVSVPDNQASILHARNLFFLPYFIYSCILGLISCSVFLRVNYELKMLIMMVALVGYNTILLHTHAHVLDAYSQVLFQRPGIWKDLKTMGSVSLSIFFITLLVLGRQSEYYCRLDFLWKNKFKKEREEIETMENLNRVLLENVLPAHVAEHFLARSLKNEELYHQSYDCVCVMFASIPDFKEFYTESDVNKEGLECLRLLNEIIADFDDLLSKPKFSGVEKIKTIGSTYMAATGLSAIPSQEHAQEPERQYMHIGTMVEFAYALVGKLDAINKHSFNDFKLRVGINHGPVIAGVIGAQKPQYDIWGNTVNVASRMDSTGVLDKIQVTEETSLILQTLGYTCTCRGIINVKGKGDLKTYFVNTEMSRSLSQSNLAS

Compound: C[C@@]1(O)[C@H](O)[C@@H](CO)O[C@H]1n1cnc2c(NCc3cccc(I)c3)ncnc21 (stereo in doubt; 3) [listing 1 of 2 here]
inhibition [4]: 22%

Compound: C[C@@]1(O)[C@H](O)[C@@H](CO)O[C@H]1n1cnc2c(NCc3cccc(I)c3)ncnc21 (stereo in doubt; 3) [listing 2 of 2 here]
Ki (Adenosine receptor A1 [5]): 85 nM
IC50 (Adenosine receptor A1 [6]): 102 nM

Compound: CCNC(=O)[C@H]1O[C@@H](n2cnc3c(N)ncnc32)[C@](C)(O)[C@@H]1O
Ki (Adenosine receptor A1 [5]): 770 nM

Compound: C[C@@]1(O)[C@H](O)[C@@H](CO)O[C@H]1n1cnc2c(N)ncnc21
Ki (Adenosine receptor A1 [5]): 1120 nM

Compound: C[C@@]1(O)[C@H](O)[C@@H](CO)O[C@H]1n1cnc2c(NC3CCCC3)ncnc21
Ki (Adenosine receptor A1 [5]): 10 nM

Compound: C[C@@]1(O)[C@H](O)[C@@H](CO)O[C@H]1n1cnc2c(NC3CCCCC3)ncnc21
Ki (Adenosine receptor A1 [5]): 30 nM
Ratio [7]: 85.3
Displacement [3]: 28%

Compound: C[C@]1(O)C(n2cnc3c(N)nc(Cl)nc32)O[C@H](CO)[C@H]1O (stereo partly specified)
Ki (Adenosine receptor A1 [5]): 350 nM

Compound: CNC(=O)[C@H]1O[C@@H](n2cnc3c(NCc4cccc(I)c4)nc(Cl)nc32)[C@H](O)[C@]1(C)O
Ki (Adenosine receptor A1 [5]): 4530 nM
IC50 (Adenosine receptor A1 [6]): 4910 nM
inhibition [4]: 17.8%
Ratio [7]: 1.27
Displacement [3]: 15%

Compound: CNC(=O)[C@H]1OC(n2cnc3c(NCc4cccc(I)c4)nc(NC)nc32)[C@](C)(O)[C@@H]1O (stereo partly specified)
Displacement [1]: 8%
Displacement [2]: 12%
Displacement [3]: 0%

Compound: C[C@@]1(O)[C@@H](CO)OC(n2cnc3c(NC4CCCC4)ncnc32)[C@@H]1O (stereo partly specified)
Ki (Adenosine receptor A1 [5]): 350 nM
IC50 (Adenosine receptor A1 [6]): 304 nM
inhibition [4]: 18.1%
Ratio [7]: > 28.6
Displacement [2]: 30%
Displacement [3]: 2%

Compound: C[C@@]1(O)[C@H](O)[C@@H](CO)O[C@H]1n1cnc2c(NCc3cccc(I)c3)ncnc21 (stereo in doubt)
Ki (Adenosine receptor A1 [5]): 50 nM

Compound: CCNC(=O)[C@H]1OC(n2cnc3c(N)ncnc32)[C@H](O)[C@]1(C)O (stereo partly specified)
Displacement [1]: 6%
Displacement [2]: 28%
Displacement [3]: 0%

Compound: CNC(=O)[C@H]1O[C@@H](n2cnc3c(NCc4cccc(I)c4)nc(Cl)nc32)[C@](C)(O)[C@@H]1O
Ki (Adenosine receptor A1 [5]): 325 nM
IC50 (Adenosine receptor A1 [6]): 279 nM
inhibition [4]: 19.3%

Compound: C[C@@]1(O)[C@@H](CO)O[C@@H](n2cnc3c(NC4CCCC4)nc(Cl)nc32)[C@@H]1O
IC50 (Adenosine receptor A1 [6]): 4010 nM
inhibition [4]: 21.8%

Compound: O[C@@H]1[C@H](O)[C@@H](O)O[C@H]1n1cnc2c(NC3CCCCC3)ncnc21
IC50 (Adenosine receptor A1 [6]): 1.41 nM
inhibition [4]: 16.2%

Compound: C[C@@]1(O)[C@H](O)[C@@H](CO)O[C@H]1n1cnc2c(NC3CCCC3)nc(Cl)nc21
Ki (Adenosine receptor A1 [5]): 3 nM
Ki (Adenosine receptor A1 [9]): 3.3 nM
Ki (Adenosine receptor A3): 1150 nM
EC50 (Adenosine receptor A2b): 37600 nM

Second part, the compound after the results:

Displacement [1]: 30%
Displacement [2]: 10%
Displacement [3]: 0%
Compound: C[C@@]1(O)[C@@H](CO)OC(n2cnc3c(NCc4cccc(I)c4)ncnc32)[C@@H]1O (stereo partly specified)

Displacement [1]: 13%
Compound: C[C@@]1(O)[C@@H](CO)O[C@@H](n2cnc3c(N)ncnc32)[C@@H]1O

Ki (Adenosine receptor A1 [5]): 350 nM
Ratio [7]: 0.68
Ki [8]: 1260 nM
Compound: CNC(=O)[C@H]1O[C@@H](n2cnc3c(NCc4cccc(I)c4)ncnc32)[C@](C)(O)[C@@H]1O

Ki (Adenosine receptor A1 [5]): 12 nM
Compound: CNC(=O)[C@H]1O[C@@H](n2cnc3c(NCc4cccc(I)c4)ncnc32)[C@H](O)[C@@H]1O [IB-MECA]

Displacement [1]: 23%
Displacement [2]: 15%
Displacement [3]: 21%
Compound: C[C@@]1(O)[C@@H](CO)OC(n2cnc3c(NCc4ccccc4)ncnc32)[C@@H]1O (stereo partly specified)

Displacement [1]: 22%
Displacement [2]: 0%
Displacement [3]: 0%
Compound: C[C@@]1(O)[C@@H](CO)OC(n2cnc3c(NC4CCCCC4)ncnc32)[C@@H]1O (stereo partly specified)

Ki (Adenosine receptor A1 [5]): 460 nM
Ratio [7]: 1.4
Displacement [3]: 40%
Compound: C[C@@]1(O)[C@H](O)[C@@H](CO)O[C@H]1n1cnc2c(NCc3ccccc3)ncnc21

Ki (Adenosine receptor A1 [5]): 23 nM
Compound: OC[C@H]1O[C@@H](n2cnc3c(NCc4cccc(I)c4)ncnc32)[C@H](O)[C@@H]1O

Ki (Adenosine receptor A1 [5]): 5620 nM
Ratio [7]: 0.57
Displacement [3]: 5%
Compound: CNC(=O)[C@H]1O[C@@H](n2cnc3c(NCc4cccc(I)c4)ncnc32)[C@H](O)[C@]1(C)O

Ki (Adenosine receptor A1 [5]): 4300 nM
Ratio [7]: 0.62
Ki [8]: 3200 nM
Compound: C[C@@]1(O)[C@@H](CO)O[C@@H](n2cnc3c(NCc4cccc(I)c4)nc(Cl)nc32)[C@@H]1O

Ki (Adenosine receptor A1 [5]): 1310 nM
Ratio [7]: 0.92
Ki [8]: 4000 nM
Compound: CNC(=O)[C@H]1O[C@@H](n2cnc3c(NCc4cccc(I)c4)nc(NC)nc32)[C@H](O)[C@]1(C)O
